Measurements reported in ChEMBL document CHEMBL4813921, “Optimization of WZ4003 as NUAK inhibitors against human colorectal cancer” (Eur J Med Chem, 2021).
Activity calls are given as the source filed them. The calls are words filed in the database; no cut-off is given here.

How the values were obtained:
[1] = biological target: T1, NUAK family SNF1-like kinase 2 (Homo sapiens) (UniProt Q9H093); assay: Inhibition of NUAK2 (unknown origin) at 10 uM using CHKtide as substrate in presence of ATP measured after 60 mins by ADP-Glo assay
T1 sequence (whole entry): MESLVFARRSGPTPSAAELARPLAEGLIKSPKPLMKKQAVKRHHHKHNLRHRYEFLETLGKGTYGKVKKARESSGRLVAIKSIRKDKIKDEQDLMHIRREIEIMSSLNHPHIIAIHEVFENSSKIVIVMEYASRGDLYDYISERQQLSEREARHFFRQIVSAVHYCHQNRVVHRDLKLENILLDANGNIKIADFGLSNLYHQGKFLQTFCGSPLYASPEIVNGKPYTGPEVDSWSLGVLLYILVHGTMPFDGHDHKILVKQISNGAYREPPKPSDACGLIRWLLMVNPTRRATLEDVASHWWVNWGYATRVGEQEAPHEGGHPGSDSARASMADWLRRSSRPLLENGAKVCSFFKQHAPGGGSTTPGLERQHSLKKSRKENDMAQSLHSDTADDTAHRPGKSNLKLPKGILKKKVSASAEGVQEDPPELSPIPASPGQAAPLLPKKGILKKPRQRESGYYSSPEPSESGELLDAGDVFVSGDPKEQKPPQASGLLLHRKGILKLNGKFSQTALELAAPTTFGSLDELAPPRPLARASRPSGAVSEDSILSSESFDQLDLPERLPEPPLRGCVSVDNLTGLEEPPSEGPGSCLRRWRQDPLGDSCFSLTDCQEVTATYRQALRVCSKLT

[2] = test system: HCT-116; assay: Inhibition of colony formation in human HCT-116 cells measured after 14 days by crystal violet staining based microcopic analysis; assay type: functional, cell-based; details: dose 0.5-2 µM, time 14.0 day
Summary of the method: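 Clonogenic assay with 14-day exposure to a range of compound concentrations; colonies stained with crystal violet and imaged by microscopy; compared with untreated cells.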

[3] = test system: U2OS; assay: Antiproliferative activity against human U2OS cells at 2.5 to 10 uM measured after 48 hrs by EdU staining based assay; assay type: functional, cell-based; details: dose 2.5-10 µM
Summary of the method: (§1)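 Cells exposed to a range of compound concentrations for 48 h, then EdU click-chemistry staining with DAPI counterstain. Confocal high-content imaging; DAPI-positive nuclei counted as total and EdU-positive as proliferating.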

[4] = test system: SW480; assay: Antiproliferative activity against human SW480 cells at 2.5 to 10 uM measured after 48 hrs by EdU staining based assay; assay type: functional, cell-based; details: dose 2.5-10 µM; summary of the method: as §1
[5] = test system: U2OS; assay: Induction of cell cycle arrest in human U2OS cells assessed as increase in accumulation at G2/M phase at 10 uM measured after 48 hrs by PI/RNaseA staining based flow cytometry assay; assay type: functional
[6] = test system: U2OS; assay: Induction of cell cycle arrest in human U2OS cells assessed as reduction in accumulation at G1 phase at 10 uM measured after 48 hrs by PI/RNaseA staining based flow cytometry assay; assay type: functional
[7] = test system: HCT-116; assay: Induction of cell cycle arrest in human HCT-116 cells assessed as increase in accumulation at G2/M phase at 10 uM measured after 48 hrs by PI/RNaseA staining based flow cytometry assay; assay type: functional
[8] = test system: HCT-116; assay: Induction of cell cycle arrest in human HCT-116 cells assessed as reduction in accumulation at G1 phase at 10 uM measured after 48 hrs by PI/RNaseA staining based flow cytometry assay; assay type: functional
[9] = test system: SW480; assay: Induction of cell cycle arrest in human SW480 cells assessed as increase in accumulation at G2/M phase at 10 uM measured after 48 hrs by PI/RNaseaA staining based flow cytometry assay; assay type: functional
[10] = test system: HCT-116; assay: Induction of ROS generation in human HCT-116 cells at 10 uM measured after 48 hrs by DCFH-DA staining based flow cytometry method; assay type: functional, cell-based
Summary of the method: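 Cells treated at 10 μM for 48 h, ROS measured by flow cytometry. Fluorescence intensity expressed relative to vehicle-treated controls; mean ± SEM from 3 independent experiments.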

[11] = test system: U2OS; assay: Induction of apoptosis in human U2OS cells assessed as viable cells at 10 uM measured after 48 hrs by Annexin V-FITC/PI staining based flow cytometry method (reference value: 95.5%); assay type: functional; details: read-out: Activity
[12] = test system: U2OS; assay: Induction of apoptosis in human U2OS cells assessed as early apoptotic cells at 10 uM measured after 48 hrs by Annexin V-FITC/PI staining based flow cytometry method (reference value: 2.8%); assay type: functional
[13] = test system: U2OS; assay: Induction of apoptosis in human U2OS cells assessed as necrotic cells at 10 uM measured after 48 hrs by Annexin V-FITC/PI staining based flow cytometry method (reference value: 0.4%); assay type: functional
[14] = test system: HCT-116; assay: Induction of apoptosis in human HCT-116 cells assessed as early apoptotic cells at 10 uM measured after 48 hrs by Annexin V-FITC/PI staining based flow cytometry method (reference value: 0.8%); assay type: functional
[15] = test system: SW480; assay: Induction of apoptosis in human SW480 cells assessed as early apoptotic cells at 10 uM measured after 48 hrs by Annexin V-FITC/PI staining based flow cytometry method (reference value: 2.6%); assay type: functional
[16] = test system: SW480; assay: Induction of apoptosis in human SW480 cells assessed as late apoptotic cells at 10 uM measured after 48 hrs by Annexin V-FITC/PI staining based flow cytometry method (reference value: 2.8%); assay type: functional
[17] = test system: SW480; assay: Induction of apoptosis in human SW480 cells assessed as necrotic cells at 10 uM measured after 48 hrs by Annexin V-FITC/PI staining based flow cytometry method (reference value: 1.4%); assay type: functional
[18] = Toxicity against BALB/c-nu/nu mouse xenografted with human SW480 cells assessed as morphological changes in liver at 10 to 20 mg/kg, ip administered every 2 days for 18 days by H and E staining based analysis; assay type: organism-based; details: in vivo, 432 h, dose 10-20 mg/kg, time 18 day
Summary of the method: (§2)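 After 18 days of ip dosing every two days in SW480-xenografted nude mice, heart, liver, spleen, lung and kidney harvested, sectioned, HE-stained, examined at ×400.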

[19] = test system: SW480; assay: Antitumour activity against human SW480 cells xenografted in Balb/c-nu/nu mouse assessed as reduction in Ki67 expression in tumor at 10 mg/kg, ip administered every 2 days for 18 days by immunohistochemical assay; assay type: functional, organism-based; details: time 18.0 day
Summary of the method: (§3)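 SW480 xenografts in nude mice (n = 6 per group) treated ip every two days for 18 days. Excised tumours sectioned for HE and Ki67 staining, examined at ×400.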

[20] = test system: SW480; assay: Antitumour activity against human SW480 cells xenografted in Balb/c-nu/nu mouse assessed as reduction in Ki67 expression in tumor at 20 mg/kg, ip administered every 2 days for 18 days by immunohistochemical assay; assay type: functional, organism-based; details: time 18.0 day; summary of the method: as §3
[21] = test system: SW480; assay: Antitumour activity against human SW480 cells xenografted in Balb/c-nu/nu mouse assessed as reduction in tumor weight at 10 to 20 mg/kg, ip administered every 2 days for 18 days; assay type: functional, organism-based; details: dose 10-20 mg/kg, time 18.0 day
Summary of the method: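 SW480 xenografts in nude mice, randomized at 100 mm3 tumour volume into four groups of six. Dosed ip at 10 or 20 mg/kg every two days for 18 days, with vehicle group. Tumour volume and body weight recorded every two days; tumours weighed at end; means ± SD (n = 6).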

[22] = Toxicity against BALB/c-nu/nu mouse xenografted with human SW480 cells assessed as morphological changes in spleen at 10 to 20 mg/kg, ip administered every 2 days for 18 days by H and E staining based analysis; assay type: organism-based; details: in vivo, 432 h, dose 10-20 mg/kg, time 18 day; summary of the method: as §2

inhibition [1]: 82.5%
SMILES: CCC(=O)Nc1cccc(Oc2nc(Nc3ccc(N4CCN(C)CC4)cc3)ncc2Cl)c1
inhibition [2]: Dose-Dependent Effect
Activity [3]: Active
Activity [4]: Active
Activity [5]: Active
Activity [6]: Active
Activity [7]: Active
Activity [8]: Active
Activity [9]: Active
Activity [10]: Active
viability at 10 µM [11]: 81.6%
Activity [12]: 12.9%
Activity [13]: 0.6%
Activity [14]: 3.9%
Activity [15]: 16.2%
Activity [16]: 10.8%
Activity [17]: 3.3%
Activity [18]: Non-Toxic
Activity [19]: Active
Activity [20]: Active
Activity [21]: Active
Activity [22]: Non-Toxic
